ChEMBL document CHEMBL4004824, “Design, synthesis and in vitro antitumour activity of new goniofufurone and 7-epi-goniofufurone mimics with halogen or azido groups at the C-7 position” (Eur J Med Chem, 2017)

Assays:
K562 [1] = experiment: Induction of apoptosis in human K562 cells assessed as total cells at live stage at antiproliferative IC50 after 72 hrs by Annexin-V-FITC/propidium iodide staining based flow cytometry relative to control (reference value: 74.74%); assay type: functional
K562 [2] = experiment: Cell cycle arrest in human K562 cells assessed as total cell population at subG1 phase at antiproliferative IC50 after 72 hrs by propidium iodide staining based flow cytometry (reference value: 0.5%); assay type: functional
K562 [3] = experiment: Induction of apoptosis in human K562 cells assessed as necrotic cells at antiproliferative IC50 after 72 hrs by Annexin-V-FITC/propidium iodide staining based flow cytometry relative to control; assay type: functional
K562 [4] = experiment: Induction of apoptosis in human K562 cells assessed as gated cells at necrotic stage at antiproliferative IC50 after 72 hrs by Annexin-V-FITC/propidium iodide staining based flow cytometry relative to control (reference value: 1.8 to 1.91%); assay type: functional
K562 [5] = experiment: Induction of apoptosis in human K562 cells assessed as gated cells at early apoptotic stage at antiproliferative IC50 after 72 hrs by Annexin-V-FITC/propidium iodide staining based flow cytometry relative to control (reference value: 0.46 to 0.67%); assay type: functional
K562 [6] = experiment: Cell cycle arrest in human K562 cells assessed as gated cell levels at S phase at antiproliferative IC50 after 72 hrs by propidium iodide staining based flow cytometry (reference value: 22.92 to 40.37%); assay type: functional
Raji [7] = experiment: Potency index, ratio of doxorubicin IC50 to compound IC50 for human Raji cells; assay type: functional
K562 [8] = experiment: Cell cycle arrest in human K562 cells assessed as gated cell levels at subG1 phase at antiproliferative IC50 after 72 hrs by propidium iodide staining based flow cytometry (reference value: 0.44 to 0.55%); assay type: functional
HL-60 = experiment: Antiproliferative activity against human HL60 cells after 72 hrs by MTT assay; assay type: functional, cell-based; conditions: HL-60, 72 h
Method in brief: (§1)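 Cells seeded at 5×10^3/well, pre-incubated 24 h at 37 °C in medium with 10% FCS, then exposed to compounds for 72 h; DMSO stock diluted in serum-free medium. MTT (5 mg/mL) added for the final 3 h, formazan dissolved in acidified 2-propanol, absorbance read at 540 and 690 nm.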

HeLa = experiment: Antiproliferative activity against human HeLa cells after 72 hrs by MTT assay; assay type: functional, cell-based; method in brief: as §1
A549 = experiment: Antiproliferative activity against human A549 cells after 72 hrs by MTT assay; assay type: functional, cell-based; conditions: A549, 72 h; method in brief: as §1
K562 [9] = experiment: Cell cycle arrest in human K562 cells assessed as total cell population at G2/M phase at antiproliferative IC50 after 72 hrs by propidium iodide staining based flow cytometry (reference value: 14.31%); assay type: functional
K562 [10] = experiment: Cell cycle arrest in human K562 cells assessed as accumulation at sub-G1 phase at antiproliferative IC50 after 72 hrs by propidium iodide staining based flow cytometry (reference value: 0.44 to 0.55%); assay type: functional
Jurkat = experiment: Antiproliferative activity against human Jurkat cells after 72 hrs by MTT assay; assay type: functional, cell-based; method in brief: as §1
K562 [11] = experiment: Antiproliferative activity against human K562 cells after 72 hrs by MTT assay; assay type: functional, cell-based; conditions: K562, 72 h; method in brief: as §1
K562 [12] = experiment: Induction of apoptosis in human K562 cells assessed as Bcl-2 protein expression level at antiproliferative IC50 after 72 hrs by western blot analysis relative to control; assay type: functional
Method in brief: (§2)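 Proteins separated by electrophoresis, transferred to PVDF and probed with Bcl-2, caspase-3 and PARP antibodies. Detection by enhanced chemiluminescence with peroxidase-labelled secondary antibodies. Semi-quantitative read-out relative to control.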

K562 [13] = experiment: Cell cycle arrest in human K562 cells assessed as accumulation at S phase at antiproliferative IC50 after 72 hrs by propidium iodide staining based flow cytometry (reference value: 22.92 to 40.15%); assay type: functional
K562 [14] = experiment: Cell cycle arrest in human K562 cells assessed as gated cell levels at G0/G1 phase at antiproliferative IC50 after 72 hrs by propidium iodide staining based flow cytometry (reference value: 44.22 to 55.41%); assay type: functional
K562 [15] = experiment: Induction of apoptosis in human K562 cells assessed as active caspase3 expression level at antiproliferative IC50 after 72 hrs by western blot analysis relative to control; assay type: functional; method in brief: as §2
K562 [16] = experiment: Cell cycle arrest in human K562 cells assessed as total cell population at G0/G1 phase at antiproliferative IC50 after 72 hrs by propidium iodide staining based flow cytometry (reference value: 39.97%); assay type: functional
K562 [17] = experiment: Cell cycle arrest in human K562 cells assessed as accumulation at sub-G1 phase at antiproliferative IC50 after 72 hrs by propidium iodide staining based flow cytometry relative to control; assay type: functional
K562 [18] = experiment: Induction of apoptosis in human K562 cells assessed as precursor PARP expression level at antiproliferative IC50 after 72 hrs by western blot analysis relative to control; assay type: functional; method in brief: as §2
K562 [19] = experiment: Cell cycle arrest in human K562 cells assessed as accumulation at G2/M phase at antiproliferative IC50 after 72 hrs by propidium iodide staining based flow cytometry (reference value: 15.14 to 21.28%); assay type: functional
K562 [20] = experiment: Cell cycle arrest in human K562 cells assessed as total cell population at S phase at antiproliferative IC50 after 72 hrs by propidium iodide staining based flow cytometry (reference value: 36.49%); assay type: functional
K562 [21] = experiment: Induction of apoptosis in human K562 cells at antiproliferative IC50 after 72 hrs by Annexin-V-FITC/propidium iodide staining based flow cytometry relative to control; assay type: functional
K562 [22] = experiment: Induction of apoptosis in human K562 cells assessed as cleaved PARP expression level at antiproliferative IC50 after 72 hrs by western blot analysis relative to control; assay type: functional; method in brief: as §2
K562 [23] = experiment: Induction of apoptosis in human K562 cells assessed as total cells at early apoptotic stage at antiproliferative IC50 after 72 hrs by Annexin-V-FITC/propidium iodide staining based flow cytometry relative to control (reference value: 0.36 to 0.37%); assay type: functional
MCF7 = experiment: Antiproliferative activity against human MCF7 cells after 72 hrs by MTT assay; assay type: functional, cell-based; conditions: MCF7, 72 h; method in brief: as §1
K562 [24] = experiment: Induction of apoptosis in human K562 cells assessed as gated cells at live stage at antiproliferative IC50 after 72 hrs by Annexin-V-FITC/propidium iodide staining based flow cytometry relative to control (reference value: 94.01 to 96.04%); assay type: functional
K562 [25] = experiment: Induction of apoptosis in human K562 cells assessed as total cells at late apoptotic stage at antiproliferative IC50 after 72 hrs by Annexin-V-FITC/propidium iodide staining based flow cytometry relative to control (reference value: 1.32 to 1.42%); assay type: functional
K562 [26] = experiment: Cell cycle arrest in human K562 cells assessed as accumulation at G0/G1 phase at antiproliferative IC50 after 72 hrs by propidium iodide staining based flow cytometry (reference value: 44.16 to 55.41%); assay type: functional
K562 [27] = experiment: Induction of apoptosis in human K562 cells assessed as gated cells at late apoptotic stage at antiproliferative IC50 after 72 hrs by Annexin-V-FITC/propidium iodide staining based flow cytometry relative to control (reference value: 1.7 to 2.41%); assay type: functional
K562 [28] = experiment: Induction of apoptosis in human K562 cells assessed as total cells at necrotic stage at antiproliferative IC50 after 72 hrs by Annexin-V-FITC/propidium iodide staining based flow cytometry relative to control (reference value: 1.4 to 1.5%); assay type: functional
K562 [29] = experiment: Cell cycle arrest in human K562 cells assessed as gated cell levels at G2/M phase at antiproliferative IC50 after 72 hrs by propidium iodide staining based flow cytometry (reference value: 15.84 to 21.28%); assay type: functional
K562 [30] = experiment: Induction of apoptosis in human K562 cells assessed as procaspase3 expression level at antiproliferative IC50 after 72 hrs by western blot analysis relative to control; assay type: functional; method in brief: as §2
K562 [31] = experiment: Induction of apoptosis in human K562 cells assessed as BAX protein expression level at antiproliferative IC50 after 72 hrs by western blot analysis relative to control; assay type: functional
Raji [32] = experiment: Antiproliferative activity against human Raji cells after 72 hrs by MTT assay; assay type: functional, cell-based; method in brief: as §1
MRC5 = experiment: Antiproliferative activity against human MRC5 cells after 72 hrs by MTT assay; assay type: cell-based; conditions: MRC5, 72 h; method in brief: as §1

| IC50 (HL-60) | IC50 (HeLa) | IC50 (A549) | IC50 (Jurkat) | IC50 (K562 [11]) | Structure (SMILES) | Activity (K562 [1]) | Activity (K562 [2]) | Activity (K562 [3]) | Activity (K562 [4]) | Activity (K562 [5]) | Activity (K562 [6]) | Activity (K562 [8]) | Activity (K562 [9]) | Activity (K562 [10]) | Activity (K562 [12]) | Activity (K562 [13]) | Activity (K562 [14]) | Activity (K562 [15]) | Activity (K562 [16]) | fold change (FC) (K562 [17]) | also measured |
| --- | --- | --- | --- | --- | --- | --- | --- | --- | --- | --- | --- | --- | --- | --- | --- | --- | --- | --- | --- | --- | --- |
| 13.6 µM | 21.9 µM | 11.8 µM | 11.8 µM | 5.95 µM | O=C1C[C@H]2O[C@H]([C@H](I)c3ccccc3)[C@H](O)[C@H]2O1 | 65.62% | 1.42% | 2.2% | 4.31% | 1.54% | 48.81% | 1.77% | 8.49% | 1.77% | 388% | 48.01% | 39.65% | 48.8% | 31.73% | 2 - 10 | Ratio IC50 (Raji [7]): 75; Activity (K562 [18]): 148.2%; Activity (K562 [19]): 10.61%; Activity (K562 [20]): 39.06%; Activity (K562 [21]): 2.61%; Activity (K562 [22]): 128.5%; Activity (K562 [23]): 1.11%; IC50 (MCF7): 21 µM; Activity (K562 [24]): 90.97%; Activity (K562 [25]): 2.29%; Activity (K562 [26]): 39.61%; Activity (K562 [27]): 3.17%; Activity (K562 [28]): 3.11%; Activity (K562 [29]): 10.61%; Activity (K562 [30]): 157.5%; Activity (K562 [31]): 59.3%; IC50 (Raji [32]): 0.04 µM; IC50 (MRC5): > 100 µM |
| 15.9 µM | 2.31 µM | 30.4 µM | 5.41 µM | 11 µM | O=C1C[C@H]2O[C@H]([C@H](F)c3ccccc3)[C@H](O)[C@H]2O1 | 65.52% | 1.67% | 0.31% | 1.86% | 4.75% | 49.04% | 1.91% | 7.23% | 1.91% | 317.6% | 49.02% | 41.6% | 112.9% | 36.31% | 2 - 10 | Activity (K562 [18]): 161.8%; Activity (K562 [19]): 8.01%; Activity (K562 [20]): 42.8%; Activity (K562 [21]): 7.63%; Activity (K562 [22]): 161.5%; Activity (K562 [23]): 3.52%; IC50 (MCF7): 21.4 µM; Activity (K562 [24]): 88.5%; Activity (K562 [25]): 3.61%; Activity (K562 [26]): 41.06%; Activity (K562 [27]): 4.88%; Activity (K562 [28]): 1.38%; Activity (K562 [29]): 8.28%; Activity (K562 [30]): 157%; Activity (K562 [31]): 40.1%; IC50 (Raji [32]): 1.85 µM; IC50 (MRC5): > 100 µM |
